Measurements as given in ChEMBL document CHEMBL3739331, “Synthesis and Bioactivities of Kanamycin B-Derived Cationic Amphiphiles” (J Med Chem, 2015).
Values after ≈ are worked out from the molar mass of the structure shown. Active and inactive are the calls of the source. No cut-off for these calls is given here.

Legend:
Candida albicans [1] = experiment: Antifungal activity against azole-resistant Candida albicans ATCC 90819 after 48 hrs in presence of posaconazole by checkerboard microdilution assay; type: functional; settings: ATCC 90819, 48 h
Procedure, shortened: (§1)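 Checkerboard combinations of the aminoglycoside amphiphile with posaconazole against yeast strains, run in duplicate. Each agent's MIC is taken alone and in combination. The fractional inhibitory concentration index (FICI) is calculated to classify the interaction.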

Candida albicans [2] = experiment: Antifungal activity against azole-susceptible Candida albicans ATCC MYA-2310 after 48 hrs in presence of posaconazole by checkerboard microdilution assay; type: functional; settings: ATCC MYA-2310, 48 h; procedure, shortened: as §1
Candida albicans [3] = experiment: Antifungal activity against azole-resistant Candida albicans MYA-1237 after 48 hrs in presence of posaconazole by checkerboard microdilution assay; type: functional; settings: MYA-1237, 48 h; procedure, shortened: as §1
Candida albicans [4] = experiment: Antifungal activity against azole-resistant Candida albicans MYA-1003 after 48 hrs in presence of posaconazole by checkerboard microdilution assay; type: functional; settings: MYA-1003, 48 h; procedure, shortened: as §1
Candida albicans [5] = experiment: Antifungal activity against azole-resistant Candida albicans ATCC 64124 at sub-MIC measured over 24 hrs by time-kill assay; type: functional, organism-based
Procedure, shortened: (§2)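 Time-kill assay on C. albicans ATCC 64124 cultures exposed to test compound at 1/2 MIC, MIC and higher concentrations. Amphotericin B at 1 μg/mL and a no-drug culture serve as controls. CFU are counted at intervals over 24 h.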

Candida albicans [6] = experiment: Antifungal activity against azole-resistant Candida albicans ATCC 64124 at MIC measured after 6 hrs by time-kill assay; type: functional; procedure, shortened: as §2
Candida albicans [7] = experiment: Antifungal activity against azole-resistant Candida albicans ATCC 64124 assessed as cell death after 12 hrs by time-kill assay; type: functional, organism-based; procedure, shortened: as §2
Candida albicans [8] = experiment: Antifungal activity against azole-resistant Candida albicans ATCC 64124 assessed as cell membrane permeabilization at twice the MIC after 1 hr by propidium iodide-staining based fluorescence microscopic analysis (reference value: <2%); type: functional
[9] = Hemolytic activity against mouse RBC at 7.8 ug/ml after 60 mins; type: ADME, cell-based, Erythrocyte; settings: red blood cells, read-out: Activity
[10] = Hemolytic activity against mouse RBC at 500 ug/ml after 60 mins; type: ADME, cell-based, Erythrocyte; settings: red blood cells, read-out: Activity
A549 = experiment: Cytotoxicity against human A549 cells after 24 hrs by resazurin assay; type: cell-based; settings: Homo sapiens, A549, 24 h
[11] = Cytotoxicity against human BEAS2B cells after 24 hrs by resazurin assay; type: cell-based, BEAS-2B; settings: Homo sapiens, BEAS-2B
Klebsiella pneumoniae = experiment: Antibacterial activity against Klebsiella pneumoniae ATCC 27736 by microdilution method; type: functional
Procedure, shortened: (§3)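 Broth microdilution MIC against the named bacterial strain, reported in μg/mL; each determination run at least in duplicate.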

[12] = Activity of AAC(3)-4 (unknown origin) assessed as compound acetylation activity by Ellman's method
Candida albicans [13] = experiment: Antifungal activity against azole-resistant Candida albicans ATCC 64124 assessed as cell membrane permeabilization at 1 times MIC after 1 hr by propidium iodide-staining based fluorescence microscopic analysis (reference value: <2%); type: functional
Bacillus subtilis = experiment: Antibacterial activity against Bacillus subtilis 168 by microdilution method; type: functional; settings: subsp. subtilis str. 168; procedure, shortened: as §3
Listeria monocytogenes = experiment: Antibacterial activity against Listeria monocytogenes ATCC 19115 by microdilution method; type: functional; procedure, shortened: as §3
Staphylococcus aureus [14] = experiment: Antibacterial activity against methicillin-resistant Staphylococcus aureus by microdilution method; type: functional
Procedure, shortened: (§4)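 Broth microdilution MIC, in μg/mL, against a panel of Gram-positive and Gram-negative strains. Run at least in duplicate.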

Staphylococcus aureus [15] = experiment: Antibacterial activity against Staphylococcus aureus NRS382 (USA 100) by microdilution method; type: functional; procedure, shortened: as §3
Staphylococcus aureus [16] = experiment: Antibacterial activity against Staphylococcus aureus NRS383 (USA 200) by microdilution method; type: functional; procedure, shortened: as §3
Staphylococcus aureus [17] = experiment: Antibacterial activity against Staphylococcus aureus NRS385 (USA 300) by microdilution method; type: functional; procedure, shortened: as §4
[18] = system: Staphylococcus epidermidis; experiment: Antibacterial activity against Staphylococcus epidermidis ATCC 12228 by microdilution method; type: functional; procedure, shortened: as §3
Acinetobacter baumannii = experiment: Antibacterial activity against Acinetobacter baumannii ATCC 19606 by microdilution method; type: functional; procedure, shortened: as §3
Enterobacter cloacae = experiment: Antibacterial activity against Enterobacter cloacae ATCC 13047 by microdilution method; type: functional; procedure, shortened: as §3
Escherichia coli = experiment: Antibacterial activity against Escherichia coli MC1061 by microdilution method; type: functional; procedure, shortened: as §4
Pseudomonas aeruginosa = experiment: Antibacterial activity against Pseudomonas aeruginosa ATCC 27853 by microdilution method; type: functional; procedure, shortened: as §3
Salmonella enterica = experiment: Antibacterial activity against Salmonella enterica ATCC 14028 by microdilution method; type: functional; procedure, shortened: as §3
[19] = system: Bacillus subtilis subsp. subtilis str. 168; experiment: Activity of Bacillus subtilis 168 APH(2'')-1a assessed as compound phosphorylation activity by Ellman's method
[20] = Activity of AAC(6')-1e/APH(2'')-1a (unknown origin) assessed as compound acetylation activity by Ellman's method
Serratia marcescens = experiment: Activity of Serratia marcescens AAC(6')-2d assessed as compound acetylation activity by Ellman's method
[21] = system: Mycobacterium tuberculosis; experiment: Activity of Mycobacterium tuberculosis AAC(2')-1c assessed as compound acetylation activity by Ellman's method
[22] = system: Mycobacterium tuberculosis; experiment: Activity of Mycobacterium tuberculosis Eis assessed as compound acetylation activity by Ellman's method
[23] = Activity of Mycobacterium tuberculosis AAC(2')-1c/AAC(3)-4 (unknown origin) assessed as compound conversion to 3'-acetylated product incubated for 20 hrs by TLC analysis
[24] = Activity of Mycobacterium tuberculosis AAC(2')-1c/Serratia marcescens AAC(6')-2d assessed as compound conversion to 6'-monoacetylated product incubated for 20 hrs by TLC analysis
[25] = Activity of AAC(3)-4 (unknown origin)/Serratia marcescens AAC(6')-2d assessed as compound conversion to 3'-acetylated product incubated for 20 hrs by TLC analysis
[26] = Activity of Mycobacterium tuberculosis AAC(2')-1c/AAC(3)-4 (unknown origin)/Serratia marcescens AAC(6')-2d (unknown origin) assessed as compound conversion to 3'-monoacetylated product incubated for 20 hrs by TLC analysis
Candida albicans [27] = experiment: Antifungal activity against azole-resistant Candida albicans ATCC 10231 after 48 hrs by microbroth dilution method; type: functional; settings: ATCC 10231, 48 h
Procedure, shortened: (§5)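 Yeast MIC by broth microdilution, run in duplicate. The aminoglycoside compounds are read as MIC-0 (complete inhibition). Azoles are read as MIC-2 (50% inhibition).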

Candida albicans [28] = experiment: Antifungal activity against azole-resistant Candida albicans ATCC 64124 after 48 hrs by microbroth dilution method; type: functional; settings: ATCC 64124, 48 h; procedure, shortened: as §5
Candida albicans [29] = experiment: Antifungal activity against azole-susceptible Candida albicans ATCC MYA-2876 after 48 hrs by microbroth dilution method; type: functional; settings: ATCC MYA-2876, 48 h; procedure, shortened: as §5
Candida albicans [30] = experiment: Antifungal activity against azole-resistant Candida albicans ATCC 90819 after 48 hrs by microbroth dilution method; type: functional; settings: ATCC 90819, 48 h; procedure, shortened: as §5
Candida albicans [31] = experiment: Antifungal activity against azole-susceptible Candida albicans ATCC MYA-2310 after 48 hrs by microbroth dilution method; type: functional; settings: ATCC MYA-2310, 48 h; procedure, shortened: as §5
Candida albicans [32] = experiment: Antifungal activity against azole-resistant Candida albicans MYA-1237 after 48 hrs by microbroth dilution method; type: functional; settings: MYA-1237, 48 h; procedure, shortened: as §5
Candida albicans [33] = experiment: Antifungal activity against azole-resistant Candida albicans MYA-1003 after 48 hrs by microbroth dilution method; type: functional; settings: MYA-1003, 48 h; procedure, shortened: as §5
Aspergillus nidulans = experiment: Antifungal activity against Aspergillus nidulans ATCC 38163 after 48 hrs by microbroth dilution method; type: functional; settings: ATCC 38163, 48 h
Procedure, shortened: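 Filamentous fungus MIC by broth microdilution, run in duplicate. All compounds are read as MIC-0 (complete inhibition).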

Candida albicans [34] = experiment: Antifungal activity against azole-resistant Candida albicans ATCC 10231 after 48 hrs in presence of posaconazole by checkerboard microdilution assay; type: functional; settings: ATCC 10231, 48 h; procedure, shortened: as §1
Candida albicans [35] = experiment: Antifungal activity against azole-resistant Candida albicans ATCC 64124 after 48 hrs in presence of posaconazole by checkerboard microdilution assay; type: functional; settings: ATCC 64124, 48 h; procedure, shortened: as §1
Candida albicans [36] = experiment: Antifungal activity against azole-susceptible Candida albicans ATCC MYA-2876 after 48 hrs in presence of posaconazole by checkerboard microdilution assay; type: functional; settings: ATCC MYA-2876, 48 h; procedure, shortened: as §1

CCCCCCCCCCCCCCSC[C@@H]1O[C@@H](O[C@@H]2[C@@H](O)[C@H](O[C@@H]3O[C@@H](CN)[C@H](O)[C@@H](O)[C@@H]3N)[C@@H](N)C[C@H]2N)[C@@H](O)[C@H](N)[C@H]1O (stereo in doubt)
MIC (Candida albicans [1]): 1 mg/L | MIC (Candida albicans [2]): 1 mg/L | MIC (Candida albicans [3]): 1 mg/L | MIC (Candida albicans [4]): 2 mg/L | Activity (Candida albicans [5]): Active | LCK (Candida albicans [6]): >=2 | Activity (Candida albicans [7]): Active | Activity (Candida albicans [8]): 49% | hemolysis at 1 h, 7.8 ug/ml [9]: 15% | hemolysis at 1 h, 500 ug/ml [10]: 73% | IC50 (A549): > 62.5 mg/L | IC50 [11]: > 62.5 mg/L | MIC (Klebsiella pneumoniae): > 128 mg/L | Activity [12]: inactive | Activity (Candida albicans [13]): 84% | MIC (Bacillus subtilis): > 128 mg/L | MIC (Listeria monocytogenes): 0.5 mg/L (≈ 0.718 µM) | MIC (Staphylococcus aureus [14]): 32 mg/L (≈ 46 µM) | MIC (Staphylococcus aureus [15]): 32 mg/L (≈ 46 µM) | MIC (Staphylococcus aureus [16]): 8 mg/L (≈ 11.5 µM) | MIC (Staphylococcus aureus [17]): 16 mg/L (≈ 23 µM) | MIC [18]: > 128 mg/L | MIC (Acinetobacter baumannii): > 128 mg/L | MIC (Enterobacter cloacae): 128 mg/L (≈ 184 µM) | MIC (Escherichia coli): > 128 mg/L | MIC (Pseudomonas aeruginosa): 64 mg/L (≈ 92 µM) | MIC (Salmonella enterica): 32 mg/L (≈ 46 µM) | Activity [19]: inactive | Activity [20]: inactive | Activity (Serratia marcescens): inactive | Activity [21]: inactive | Activity [22]: inactive | Activity [23]: Active | Activity [24]: Active | Activity [25]: Active | Activity [26]: Active | MIC (Candida albicans [27]): 7.8 mg/L (≈ 11.2 µM) | MIC (Candida albicans [28]): 7.8 mg/L (≈ 11.2 µM) | MIC (Candida albicans [29]): 7.8 mg/L (≈ 11.2 µM) | MIC (Candida albicans [30]): 15.6 mg/L (≈ 22.4 µM) | MIC (Candida albicans [31]): 7.8 mg/L (≈ 11.2 µM) | MIC (Candida albicans [32]): 7.8 mg/L (≈ 11.2 µM) | MIC (Candida albicans [33]): 7.8 mg/L (≈ 11.2 µM) | MIC (Aspergillus nidulans): ≤ 1.95 mg/L | MIC (Candida albicans [34]): 4 mg/L | MIC (Candida albicans [35]): 1 mg/L | MIC (Candida albicans [36]): 1 mg/L
